High-throughput results: PubChem, Columbia University Molecular Screening Center
Insulin prom act = TRM-6 insulin promoter activation. TRM-6 cells (human fetal islet line), insulin promoter eGFP reporter, imaging; plate-scaled: unstimulated 0, stimulated control 100. activation, % at 2 µM. 130,000 tested, 0.81% active;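 active means activation at 2 µM above a set limit, confirmed on inspection of the cell images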;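 further: share of cells whose green reporter signal exceeds an intensity cutoff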
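test system = TRM-6 insulin promoter–eGFP reporter cells | benchmarks = stimulated versus unstimulated wells as plate controls | read-out basis = percent cells above green-intensity threshold, converted to percent activation versus plate controls | detection = fixed-cell fluorescence microscopy, eGFP plus Hoechst | incubation = tamoxifen pre-incubation 15 h overnight, then compound exposure 48 h at 37 °C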
* = called active by the depositor. This excerpt belongs to a sample that is enriched for hits.

SMILES	Insulin prom act
CCOC(=O)C1(CC2CCCCO2)CCN(Cc2cc3ccccc3[nH]2)CC1 (stereo not drawn)	0
Cn1c(=N)n(CC(=O)O)c2ccccc21	0
CN1/C(=C\C(=O)C(F)F)C(C)(C)c2ccccc21	5
O=C(COc1ccc(Cl)cc1)NCc1cn2cc(Cl)ccc2n1	-3
CCn1c(SCC(=O)Nc2cc(C)on2)nnc1-c1cccs1	-7
Cc1nn(CC(=O)NCc2ccc(-n3cccn3)cc2)c(C)c1[N+](=O)[O-]	0
CN=C1SC(CC(=O)Nc2cc(Cl)ccc2Cl)C(=O)N1C (stereo not drawn)	9
CCOC(=O)N1CCN(C(=O)COc2ccc(S(=O)(=O)NC3CCCCC3)cc2C)CC1	123
O=C(CSc1nnc(-c2ccco2)o1)NC1CCCCC1	0
COc1cc(Cl)c(C)cc1NC(=O)CSc1ccc(NC(C)=O)cc1	7
CC(C)NC(=O)COC(=O)c1cc(Br)ccc1Cl	-3
O=C(Cc1nc(-c2ccc([N+](=O)[O-])cc2)cs1)Nc1ccccc1	193*
O=C(O)c1cn(Cc2ccccc2Cl)c2ccc(S(=O)(=O)N3CCOCC3)cc2c1=O	0
Cc1nn(C(=O)CCCn2cc([N+](=O)[O-])cn2)c(C)c1Cl	-6
Cc1ccc(/C(O)=C2/C(=O)C(=O)N(CCN3CCOCC3)C2c2ccccn2)cc1 (stereo not drawn)	850*
CCOC(=O)c1cccc(NC(=O)CSc2nnc(-c3cccnc3)n2CC)c1	81*
Cc1c(C(=O)OC(C)C)sc(NC(=O)C2CCCO2)c1C(=O)OC(C)C (stereo not drawn)	3
CC(OC(=O)C1=COCCO1)C(=O)Nc1ccccc1C#N (stereo not drawn)	5
CC1(C)CC(=O)C2=C(C1)N(c1ccccc1)C(=O)C2(O)C(F)(F)F (stereo not drawn)	-4
O=C(O)C1CCCN(S(=O)(=O)c2ccc3c(c2)OCCO3)C1 (stereo not drawn)	0
Cn1cc(Cl)c(C(=O)OCC(=O)Nc2nc(-c3ccc(Br)cc3)cs2)n1	-3
O=C(CSc1nnnn1C1CCCC1)Nc1cccc(NC(=O)c2ccco2)c1	830*
Cc1ccc(NC(=O)NNc2cccc(Cl)n2)cc1	8
CCC(C)NC(=O)c1n[nH]c(=O)c2ccccc12 (stereo not drawn)	0
CCOC(=O)c1c(CN2CCN(C)CC2)oc2ccc(OC)cc12	138*
SMILES	Insulin prom act
Nc1nc2c(c(=O)[nH]1)C(c1cccc3ccccc13)C1=C(N2)c2ccccc2C1=O (stereo not drawn)	-71
COc1cccc(CNC(=O)CCC2CCCN(Cc3cc4ccccc4o3)C2)c1 (stereo not drawn)	104
COc1cccc(N2CCN(Cc3nc4ccccc4c(=O)[nH]3)CC2)c1	-79
O=C(Nc1nc2ccccc2[nH]1)c1ccc(Br)o1	-8
COc1ccc(C2C3=C(CC(C)(C)CC3=O)OC(N)=C2[N+](=O)[O-])cc1 (stereo not drawn)	7
Cc1cccc(-n2c(C)cc(C=C3C(=O)c4ccccc4C3=O)c2C)c1	7
C=CCn1c(CNC(=O)c2cccs2)nnc1SCC(=O)c1ccc(Br)cc1	92*
COc1cccc(CN2CCC(N(CCc3ccccc3)Cc3ccccc3)CC2)c1OC	-7
CC(=O)Nc1ccc(Nc2cc(C)nc3c(-c4ccccc4)cnn23)cc1	-75
O=C(CN1CCN(Cc2ccccc2Cl)CC1)N/N=C/C=C/c1ccccc1[N+](=O)[O-]	-3
CCCCN=C1NN=C(c2cc3ccccc3o2)CS1	8
COc1ccc(NC(=O)CSc2nncn2C)cc1OC	-71
O=C(CSc1nnc(-c2ccncc2)o1)Oc1ccccc1	690*
O=C(O)/C=C/C(=O)NCCc1ccccc1	321*
CC(c1ccccn1)N(CCN(C)C)C(=S)Nc1cccc(F)c1 (stereo not drawn)	10
Cc1cccc(NC(=O)CSc2nncn2-c2ccccn2)c1	4
CCCCCNC(=O)c1cc(S(=O)(=O)N2CCCCC2)ccc1F	254*
COc1ccc(C(=O)c2sc3nc(-c4ccccc4)ccc3c2N)cc1	207*
Cc1cccc(NC(=O)CSc2nc3ccccc3o2)c1	-4
CCOC(=O)C1CCCN(C(=O)C2CCN(S(=O)(=O)CC)CC2)C1 (stereo not drawn)	3
CC1CCCN(CCCOc2ccc([N+](=O)[O-])cc2)C1 (stereo not drawn)	8
O=C(OC(C(=O)NC1CCCC1)c1ccncc1)C1=Cc2ccccc2OC1 (stereo not drawn)	3
COc1cccc(NC(=O)Cc2ccccc2)c1	-73
NC(=O)CSc1nc2ccccc2n1-c1ccccc1	342
COC(=O)C1=C(C)NC(=S)NC1c1ccc(-c2cccc(Cl)c2)o1 (stereo not drawn)	0
Cc1ccc(Cn2nc(C)c(NC(=O)CCCn3nc(C)c([N+](=O)[O-])c3C)c2C)cc1	0
CCC(C)NC(=O)C(=O)NCC1CCCN1CC (stereo not drawn)	0
COC(=O)C1CCN(C(=O)CCCOc2ccccc2)CC1	123
CC(C)(C)C(=O)Nc1cccc2[nH]ncc12	0
